In PubChem BioAssay AID493070 (Broad Institute, 2011):
The source made the active and inactive calls.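 How the source made its calls: active means growth signal loss with fitted half-maximal concentration up to ten times the top valid dose; inconclusive means flat curve with 30 to 70% inhibition, or poor fit; inactive means the rest, including opposite-direction effects.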

Test: C. albicans CaCi-2 growth inhibition, compound alone, dose response, counter-screen, Alamar Blue fluorescence, dry powder, set 5 (AID 493070)
Details: 48 h; series mostly up to 26 µM; activity change, negative = inhibition: at the top concentration
Procedure, shortened: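 Material: C. albicans CaCi-2 grown without fluconazole | Doses: Pinned compound | Detection: Alamar Blue fluorescence, Ex 544/Em 590 nm | Measure: Fungal growth from Alamar Blue RFU, signal loss indicating broad toxicity | Incubation: 48 h growth at 37 °C, 2 h dye step | Buffer or medium: RPMI-based synthetic defined medium containing MOPS, glucose and uridine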

Structure (SMILES)	activity change, negative = inhibition	outcome
N#Cc1cccc(N2CCN(C(=O)c3ccc(Cl)cc3)CC2)n1	-1.78% (inactive)	
COc1ccc2c(c1)c1nc3n(c(=O)c1n2CC(=O)N1CCC(C)CC1)CCS3	0.019% [at 2.6 µM] (inactive)	
COC(=O)Cn1nc(-c2ccc(C)cc2)c2ccccc21	-1% (inactive)	
COC(=O)Cn1nc(-c2ccc(Cl)cc2)c2ccccc21	0.372% (inactive)	
CC1CCN(C(=O)Cn2c3ccccc3c3nc4n(c(=O)c32)CCS4)CC1	2.14% (inactive)	
COc1ccc(NC(=O)Cn2c3ccccc3c3nc4n(c(=O)c32)CCS4)cc1	-4.77% (inactive)	
O=C(Cn1c2ccccc2c2nc3n(c(=O)c21)CCS3)N1CCCC1		inactive
COC(=O)Cn1nc(-c2ccccc2)c2ccccc21	-4.87% (inactive)	
CC1CCN(C(=O)Cn2c3ccc(F)cc3c3nc4n(c(=O)c32)CCCS4)CC1	1.51% (inactive)	
COc1ccc2c(c1)c1nc3n(c(=O)c1n2CC(=O)N1CCC(Cc2ccccc2)CC1)CCS3	2.34% (inactive)	
O=c1c2[nH]c3ccccc3c2nc2n1CCS2	1.63% (inactive)	
O=C(Cn1c2ccccc2c2nc3n(c(=O)c21)CCS3)N1CCCCC1	-12% (inactive)	
O=c1c2[nH]c3ccc(F)cc3c2nc2n1CCS2	1.87% (inactive)	
O=C(Cn1c2ccccc2c2nc3n(c(=O)c21)CCS3)NCCc1ccc(Cl)cc1	2.63% (inactive)	
O=C(Cn1c2ccccc2c2nc3n(c(=O)c21)CCS3)N1CCOCC1	-2.95% (inactive)	
O=C(Cn1c2ccc(F)cc2c2nc3n(c(=O)c21)CCS3)N1CCCCC1	-3.59% (inactive)	
O=C(Cn1c2ccc(F)cc2c2nc3n(c(=O)c21)CCS3)N1CCCCCC1	-9.37% (inactive)	
O=C(Cn1c2ccccc2c2nc3n(c(=O)c21)CCCS3)c1ccc(F)cc1	2.75% (inactive)	
O=C(O)Cn1nc(-c2ccccc2)c2ccccc21	-0.226% (inactive)	
O=C(Cn1c2ccccc2c2ccncc21)N1CCCCC1	-14% (inactive)	
CC1CCN(C(=O)Cn2c3ccccc3c3nc4n(c(=O)c32)CCCS4)CC1	1.1% (inactive)	
COC(=O)Cn1c(-c2ccccc2)nc2ccccc21	0.011% (inactive)	
O=C(Cn1c2ccc(F)cc2c2nc3n(c(=O)c21)CCS3)N1CCCC1	2.6% (inactive)	
CCN(CC)C(=O)Cn1c2ccc(F)cc2c2nc3n(c(=O)c21)CCS3	3.09% (inactive)	
CCN(CC)C(=O)Cn1c2ccccc2c2nc3n(c(=O)c21)CCS3		inactive
